According to ChEMBL document CHEMBL5058577, “EUbOPEN Chemogenomics Library 2 (Multiplex)” (2022):

Tested on: U2OS
Experiment: Multiplex assay against U2OS
Assay type: toxicity, cell-based
Settings: human
Procedure, shortened: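 Per cents of healthy-nucleus cells form the tubulin, mitochondrial-mass and membrane-permeability phenotype values. Live cells were stained at seeding with Hoechst33342, BioTracker Green Microtubule Cytoskeleton Dye, MitoTracker Red and Annexin V Alexa Fluor 680. After compound addition they were imaged on a CQ1 microscope at 37°C and 5% CO2, and CellPathfinder machine-learning gating split them into Hoechst high-intensity objects or normal cells, normal cells into healthy, pyknosed or fragmented nuclei, and pyknosed cells into mitotic or apoptotic.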

[1] = 12 h, 1 µM, compound concentration 1 uM, replicate 1
[2] = 12 h, 1 µM, compound concentration 1 uM, replicate 2
[3] = 12 h, 10 µM, compound concentration 10 uM, replicate 1
[4] = 12 h, 10 µM, compound concentration 10 uM, replicate 2
[5] = 24 h, 1 µM, compound concentration 1 uM, replicate 1
[6] = 24 h, 1 µM, compound concentration 1 uM, replicate 2
[7] = 24 h, 10 µM, compound concentration 10 uM, replicate 1
[8] = 24 h, 10 µM, compound concentration 10 uM, replicate 2
[9] = 48 h, 1 µM, compound concentration 1 uM, replicate 1
[10] = 48 h, 1 µM, compound concentration 1 uM, replicate 2
[11] = 48 h, 10 µM, compound concentration 10 uM, replicate 1
[12] = 48 h, 10 µM, compound concentration 10 uM, replicate 2

O=C(NCCN1CCC(n2c(=O)[nH]c3cc(Cl)ccc32)CC1)c1ccc(F)cc1 [HALOPEMIDE]
Population Apoptotic (%) [1]: 95% | Population Fragmented Nuclei (%) [1]: 24% | Population Healthy Nuclei (%) [1]: 65% | Population Hoechst High Intensity Objects (%) [1]: 1% | Population Membrane Permeable-Phenotype (%) [1]: 6% | Population Mitochondria Different-Phenotype (%) [1]: 1% | Population Mitotic Cells (%) [1]: 4% | Population Normal (%) [1]: 98% | Population Pyknosed Nuclei (%) [1]: 10% | Population Tubulin-Different-Phenotype (%) [1]: 2% | Total Cell Count [1]: 209 | Population Apoptotic (%) [2]: 50% | Population Fragmented Nuclei (%) [2]: 13% | Population Healthy Nuclei (%) [2]: 79% | Population Hoechst High Intensity Objects (%) [2]: 0% | Population Membrane Permeable-Phenotype (%) [2]: 7% | Population Mitochondria Different-Phenotype (%) [2]: 2% | Population Mitotic Cells (%) [2]: 50% | Population Normal (%) [2]: 100% | Population Pyknosed Nuclei (%) [2]: 7% | Population Tubulin-Different-Phenotype (%) [2]: 3% | Total Cell Count [2]: 105 | Population Apoptotic (%) [3]: 68% | Population Fragmented Nuclei (%) [3]: 19% | Population Healthy Nuclei (%) [3]: 65% | Population Hoechst High Intensity Objects (%) [3]: 4% | Population Membrane Permeable-Phenotype (%) [3]: 23% | Population Mitochondria Different-Phenotype (%) [3]: 11% | Population Mitotic Cells (%) [3]: 31% | Population Normal (%) [3]: 95% | Population Pyknosed Nuclei (%) [3]: 15% | Population Tubulin-Different-Phenotype (%) [3]: 15% | Total Cell Count [3]: 244 | Population Apoptotic (%) [4]: 61% | Population Fragmented Nuclei (%) [4]: 12% | Population Healthy Nuclei (%) [4]: 78% | Population Hoechst High Intensity Objects (%) [4]: 1% | Population Membrane Permeable-Phenotype (%) [4]: 26% | Population Mitochondria Different-Phenotype (%) [4]: 32% | Population Mitotic Cells (%) [4]: 38% | Population Normal (%) [4]: 98% | Population Pyknosed Nuclei (%) [4]: 8% | Population Tubulin-Different-Phenotype (%) [4]: 27% | Total Cell Count [4]: 152 | Population Apoptotic (%) [5]: 91% | Population Fragmented Nuclei (%) [5]: 22% | Population Healthy Nuclei (%) [5]: 68% | Population Hoechst High Intensity Objects (%) [5]: 1% | Population Membrane Permeable-Phenotype (%) [5]: 6% | Population Mitochondria Different-Phenotype (%) [5]: 1% | Population Mitotic Cells (%) [5]: 8% | Population Normal (%) [5]: 98% | Population Pyknosed Nuclei (%) [5]: 9% | Population Tubulin-Different-Phenotype (%) [5]: 1% | Total Cell Count [5]: 241 | Population Apoptotic (%) [6]: 81% | Population Fragmented Nuclei (%) [6]: 15% | Population Healthy Nuclei (%) [6]: 72% | Population Hoechst High Intensity Objects (%) [6]: 0% | Population Membrane Permeable-Phenotype (%) [6]: 10% | Population Mitochondria Different-Phenotype (%) [6]: 3% | Population Mitotic Cells (%) [6]: 18% | Population Normal (%) [6]: 99% | Population Pyknosed Nuclei (%) [6]: 12% | Population Tubulin-Different-Phenotype (%) [6]: 8% | Total Cell Count [6]: 132 | Population Apoptotic (%) [7]: 75% | Population Fragmented Nuclei (%) [7]: 17% | Population Healthy Nuclei (%) [7]: 64% | Population Hoechst High Intensity Objects (%) [7]: 2% | Population Membrane Permeable-Phenotype (%) [7]: 15% | Population Mitochondria Different-Phenotype (%) [7]: 10% | Population Mitotic Cells (%) [7]: 25% | Population Normal (%) [7]: 97% | Population Pyknosed Nuclei (%) [7]: 18% | Population Tubulin-Different-Phenotype (%) [7]: 7% | Total Cell Count [7]: 271 | Population Apoptotic (%) [8]: 63% | Population Fragmented Nuclei (%) [8]: 16% | Population Healthy Nuclei (%) [8]: 71% | Population Hoechst High Intensity Objects (%) [8]: 3% | Population Membrane Permeable-Phenotype (%) [8]: 26% | Population Mitochondria Different-Phenotype (%) [8]: 23% | Population Mitotic Cells (%) [8]: 36% | Population Normal (%) [8]: 96% | Population Pyknosed Nuclei (%) [8]: 12% | Population Tubulin-Different-Phenotype (%) [8]: 21% | Total Cell Count [8]: 159 | Population Apoptotic (%) [9]: 68% | Population Fragmented Nuclei (%) [9]: 16% | Population Healthy Nuclei (%) [9]: 75% | Population Hoechst High Intensity Objects (%) [9]: 2% | Population Membrane Permeable-Phenotype (%) [9]: 4% | Population Mitochondria Different-Phenotype (%) [9]: 2% | Population Mitotic Cells (%) [9]: 32% | Population Normal (%) [9]: 97% | Population Pyknosed Nuclei (%) [9]: 7% | Population Tubulin-Different-Phenotype (%) [9]: 2% | Total Cell Count [9]: 337 | Population Apoptotic (%) [10]: 95% | Population Fragmented Nuclei (%) [10]: 17% | Population Healthy Nuclei (%) [10]: 69% | Population Hoechst High Intensity Objects (%) [10]: 1% | Population Membrane Permeable-Phenotype (%) [10]: 9% | Population Mitochondria Different-Phenotype (%) [10]: 5% | Population Mitotic Cells (%) [10]: 4% | Population Normal (%) [10]: 98% | Population Pyknosed Nuclei (%) [10]: 12% | Population Tubulin-Different-Phenotype (%) [10]: 6% | Total Cell Count [10]: 187 | Population Apoptotic (%) [11]: 81% | Population Fragmented Nuclei (%) [11]: 15% | Population Healthy Nuclei (%) [11]: 69% | Population Hoechst High Intensity Objects (%) [11]: 3% | Population Membrane Permeable-Phenotype (%) [11]: 10% | Population Mitochondria Different-Phenotype (%) [11]: 5% | Population Mitotic Cells (%) [11]: 18% | Population Normal (%) [11]: 96% | Population Pyknosed Nuclei (%) [11]: 14% | Population Tubulin-Different-Phenotype (%) [11]: 5% | Total Cell Count [11]: 382 | Population Apoptotic (%) [12]: 77% | Population Fragmented Nuclei (%) [12]: 13% | Population Healthy Nuclei (%) [12]: 67% | Population Hoechst High Intensity Objects (%) [12]: 6% | Population Membrane Permeable-Phenotype (%) [12]: 16% | Population Mitochondria Different-Phenotype (%) [12]: 12% | Population Mitotic Cells (%) [12]: 22% | Population Normal (%) [12]: 93% | Population Pyknosed Nuclei (%) [12]: 18% | Population Tubulin-Different-Phenotype (%) [12]: 6% | Total Cell Count [12]: 197
